MrgX1 agonist = agonists of human MrgX1 receptor; Q96LB2; MrgX1-HEK293 cells, Fluo-4 calcium fluorescence, agonist mode; hits give high values; B-score at 10 µM; actives 0.44% (n = 310,000);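 active means calcium response B-score plate-corrected fluorescence ratio at least 3 library SD, with starting fluorescence B-score inside 5 SD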
Target sequence (Q96LB2 whole entry, looked up): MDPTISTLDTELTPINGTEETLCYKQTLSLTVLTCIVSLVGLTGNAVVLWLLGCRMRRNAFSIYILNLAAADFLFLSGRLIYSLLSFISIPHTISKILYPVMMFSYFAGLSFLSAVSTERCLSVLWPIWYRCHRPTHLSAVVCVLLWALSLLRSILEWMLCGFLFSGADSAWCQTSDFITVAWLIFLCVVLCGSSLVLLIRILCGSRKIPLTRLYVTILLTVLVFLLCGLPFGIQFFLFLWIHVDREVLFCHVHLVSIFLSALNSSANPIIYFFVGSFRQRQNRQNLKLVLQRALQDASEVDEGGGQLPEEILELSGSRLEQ
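Material: MrgX1-expressing HEK293 cells; input: 15,000 cells per well; doses: test compound given as first of three sequential additions; schedule: overnight plating before 1 h dye loading; technique: Fluo-4 NW calcium-flux fluorescence, kinetic read; evaluation: baseline-normalised fluorescence change ratio, B-scored; control set: plate-wise positive and negative controls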
MrgX1 allo act = human MrgX1 positive allosteric modulation, primary screen; Q96LB2; MrgX1-HEK293, Fluo-4 calcium flux, FDSS; hits give high values; B-score at 10 µM; actives 0.63% (n = 310,000); AID 588675;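 active means plate-corrected calcium response at least 3 library SD above typical, normal starting fluorescence, not activating the receptor alone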;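 further: compound read alongside a low EC10 to EC30 dose of BAM8-22 agonist; peak minus trough fluorescence over baseline measured at the second addition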
RGS4 inh = human RGS4 inhibition; P49798; HEK293 M3R/RGS4 inducible, Fluo-4 calcium flux; hits give high values; triggered by carbachol at its EC20; B-score at 10 µM; actives 0.45% (n = 310,000); AID 463165;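 active means B-score, a plate-corrected calcium signal, over three deviations above library mean, with baseline fluorescence within five deviations of library mean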;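 further: RGS4 expression induced by doxycycline in cells with stable M3 receptor; B-score is computed from the integrated fluorescence ratio over baseline after carbachol; higher B-score means a larger calcium signal and so more RGS4 inhibition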
Target sequence (P49798 whole entry, looked up): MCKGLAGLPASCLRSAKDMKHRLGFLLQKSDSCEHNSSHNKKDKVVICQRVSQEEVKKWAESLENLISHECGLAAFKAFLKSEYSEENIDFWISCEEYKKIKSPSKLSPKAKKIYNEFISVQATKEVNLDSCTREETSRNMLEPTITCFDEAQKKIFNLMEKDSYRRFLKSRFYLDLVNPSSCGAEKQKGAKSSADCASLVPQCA
RGS4 act = potentiators or activators of RGS4; HEK293 M3R/inducible RGS4, carbachol calcium flux Fluo4; hits give low values; B-score at 10 µM; actives 0.92% (n = 310,000);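 active means B-score of the integrated calcium signal more than 4 SD below the library mean, with starting fluorescence not abnormally high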;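 further: negative B-score means reduced calcium response which marks RGS4 activation or potentiation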
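System: HEK293 FlpIn-TREx cells, stable M3R, doxycycline-inducible RGS4. Timing: overnight RGS4 induction, 30 min dye load 37 °C, 20 min compound RT. Also added: carbachol, ECmax concentration. Measured by: Fluo4 fluorescence kinetic imaging of calcium. Evaluation: integrated calcium ratio converted to B score.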
MrgX1 antag = human MrgX1 receptor antagonism, primary screen; Q96LB2; MRGX1-HEK293 calcium flux, Fluo-4, BAM8-22 antagonism; hits give low values; B-score at 10 µM; actives 1.3% (n = 310,000); AID 588676;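 active means calcium-response B-score plate-corrected more than 3 library SD below zero, starting fluorescence within 5 deviations, no agonist response on first addition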;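 further: peak minus trough fluorescence over baseline after final BAM8-22 challenge near maximal dose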
MrgX1 ag reconf = reconfirmed activator of human MrgX1 receptor signaling. MrgX1-HEK293, Fluo-4 calcium fluorescence, FDSS. actives 78% (n = 600). shares compounds with MrgX1 agonist. activation, % at 10 µM;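 active means calcium signal rise, corrected for plate position, at least 3 library SD high, with starting brightness within 5 such deviations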
HEK293 Ca flux = counter-screen for MrgX1 antagonists: effect in parental HEK293 cells; Fluo-4 calcium fluorescence, FDSS; fluorescence ratio F(max-min)/F0 at 10 µM; shares compounds with MrgX1 antag; actives 2% (n = 4,000);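 active means duplicate-averaged calcium fluorescence ratio at least three times the standard deviation of buffer wells, a nonspecific response in parental cells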
HEK293 Ca counter = activity in parental HEK293 cells without MrgX1 | shares compounds with MrgX1 antag | parental HEK293 calcium flux, Fluo-4 fluorescence ratio; hits give high values | fluorescence ratio F(max-min)/F0 at 10 µM | actives 0.4% (n = 4,000);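 active means calcium fluorescence ratio, averaged over duplicates, at least 3 SD of the buffer-well ratio, meaning a nonspecific response in receptor-free cells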;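 further: untransfected parental HEK293 lacking MrgX1 used as counterscreen for MrgX1 allosteric activators; fluorescence change taken during the second addition on a kinetic imager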
HEK293 Ca cntr2 = counter-screen for MrgX1 activators: effect in parental HEK293 cells; shares compounds with MrgX1 antag; Fluo-4 calcium fluorescence (FDSS); hits give high values; fluorescence ratio F(max-min)/F0 at 10 µM; actives 8.7% (n = 4,000); AID 624115;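 active means calcium fluorescence ratio at least three times the spread of buffer wells, meaning a non-specific response in parental cells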
Numbers without * were called inactive; i = inactive; x = no result shown. This is a sample that favours compounds with a hit; in the whole collection about 3.5% have one here.

SMILES | MrgX1 agonist | MrgX1 allo act | RGS4 inh | RGS4 act | MrgX1 antag | MrgX1 ag reconf | HEK293 Ca flux | HEK293 Ca counter | HEK293 Ca cntr2
CC(=O)c1cccc(NC(=O)CSc2nnnn2C2CCCC2)c1 | x | x | i | i | x | x | x | x | x
CC1CCCCN1S(=O)(=O)c1ccc(C(=O)Nc2nnc(-c3ccccc3Cl)o2)cc1 (stereo not drawn) | 41* | i | i | i | i | 323%* | i | i | 63*
COc1ccccc1Oc1ccnc2cc(Cl)ccc12 | 30* | i | i | i | i | 103%* | i | i | i
O=C(Nc1nnc(-c2cccs2)o1)c1cccc(C(F)(F)F)c1 | 75* | i | i | i | i | 498%* | i | i | 96*
Cc1ccc2nc(-c3ccncc3)c(NC3CCCC3)n2c1 | i | i | i | i | i | x | x | x | x
COc1ccc(NC(=O)C(CC(=O)O)C(C)c2ccccc2)cc1 (stereo not drawn) | i | i | i | i | i | x | x | x | x
CCOC(=O)Cn1c(CCC(=O)O)ccc1-c1ccc(F)cc1 | 45* | i | i | i | i | 170%* | i | i | i
COc1cccc(CN2CCN(Cc3cc4ccccc4[nH]3)CC2CCO)c1 (stereo not drawn) | 123* | i | i | i | i | 313%* | i | i | 49*
COc1ccc(C(=O)OCC(=O)NCc2ccccc2)c(OC)c1OC | i | i | i | i | i | x | x | x | x
COc1ccc(C(=O)c2cn[nH]c2-c2cc(Cl)ccc2O)cc1 | i | i | i | i | i | x | x | x | x
N#CC1=C(N)Oc2cc(O)ccc2C1c1cccs1 (stereo not drawn) | 29* | i | i | i | i | i | i | i | i
Cc1ccc(NC(=O)COC(=O)c2ccc(=O)n(Cc3ccccc3)n2)cc1F | i | i | i | i | i | x | x | x | x
CCOC(=O)c1ccc2c(c1)NCc1cccc(OC)c1O2 | 28* | i | i | i | i | i | i | i | i
CN(C)c1nc(F)c(F)c(S(=O)(=O)c2ccccc2)c1F | i | i | i | i | i | x | x | x | x
COc1ccc2[nH]cc(CCNC(=O)C3CCCO3)c2c1 (stereo not drawn) | i | i | i | i | i | x | x | x | x
CC1(C)CSC(=NCc2ccccc2)N1C(=O)c1cccc([N+](=O)[O-])c1 | 84* | i | i | i | i | 505%* | i | i | 103*
O=C(c1ccc([N+](=O)[O-])cc1)N(Cc1ccc(Br)cc1)N1C(=O)CCCC1=O | 71* | i | i | i | i | 521%* | i | i | 96*
O=c1c2ccccc2sc2ccc(NCCCN3CCOCC3)cc12 | 34* | i | i | i | i | 324%* | i | i | 107*
OCC[C@@H]1C[C@H](O)[C@@H](O)[C@]2(CCc3ccccc3CO2)O1 | i | i | i | i | i | x | x | x | x
CCC(=O)Nc1ccc(S(=O)(=O)N2CCc3ccccc32)cc1 | i | i | i | i | i | x | x | x | x
CCO[C@H]1OC(C(=O)N2CCN(Cc3ccccc3)CC2)=C[C@@H](c2coc3ccccc3c2=O)[C@@H]1CCCO | i | i | i | i | i | x | x | x | x
CCOc1ccc(S(=O)(=O)NCCC(=O)N(CC)CC(=O)Nc2c(F)cccc2F)cc1 | i | i | i | i | i | x | x | x | x
Cc1ccc(C(=O)NC(=S)NNC(=O)c2ccccc2)cc1 | 78* | i | i | i | i | 492%* | i | i | 100*
c1ccc(-n2ncc3c(N4CCN(CCOc5cccc6ccccc56)CC4)ncnc32)cc1 | i | i | i | i | i | x | x | x | x
O=c1[nH]c(=O)n(Cc2ccccc2)c2c1C(C(F)(F)F)(C(F)(F)F)N=C(c1ccco1)N2 | 41* | i | i | i | i | 223%* | i | i | 58*
SMILES | MrgX1 agonist | MrgX1 allo act | RGS4 inh | RGS4 act | MrgX1 antag | MrgX1 ag reconf | HEK293 Ca flux | HEK293 Ca counter | HEK293 Ca cntr2
Cc1c(C(O)CN2CCN(Cc3ccc4c(c3)OCO4)CC2)c2ccccc2n1C (stereo not drawn) | 33* | i | i | i | i | i | i | i | i
CN1CCCC1CCNc1ccc2sc3ccccc3c(=O)c2c1 (stereo not drawn) | 50* | i | i | i | i | 424%* | i | i | 118*
O=C1CC(N2CCN(Cc3ccc(Cl)cc3)CC2)C(=O)N1CCc1ccccc1 (stereo not drawn) | i | i | i | i | i | x | x | x | x
CC(C(=O)N1CCc2ccccc21)N1CCN(c2cccc(C(F)(F)F)c2)CC1 (stereo not drawn) | i | i | i | i | i | x | x | x | x
CC(C)CC(=O)Nc1c2c(nn1-c1ccc(F)cc1)CS(=O)(=O)C2 | i | i | i | i | i | x | x | x | x
O=S(=O)(Cc1ccccc1)C1CCCCC1O (stereo not drawn) | i | i | i | i | i | x | x | x | x
COc1cccc(-n2nnc(S(=O)(=O)c3ccc(C)cc3)c2N)c1 | 36* | i | i | i | i | i | i | i | i
Cc1ccc(Nc2nnc(-c3ccncc3)s2)c(Br)c1 | 49* | i | i | i | i | i | i | i | i
O=C(CNCC1CCCCC1)Nc1ccc(OC(F)(F)F)cc1 | 106* | i | i | i | i | 416%* | i | i | 52*
COc1ccc2c(c1)CCCN2C(N)=Nc1ccc(Cl)cc1 | 33* | i | i | i | i | i | i | i | i
CC(C)CC(=O)NC(=S)NNC(=O)c1ccc([N+](=O)[O-])cc1 | 81* | i | i | i | i | 280%* | i | i | 72*
CCN(c1nc(N)c(C(=O)N=C(N)N)nc1Cl)C(C)C | 36* | i | i | i | i | 233%* | i | i | i
O=C(NC1CCCCC1)C(c1ccc(F)cc1)N(Cc1ccccc1)C(=O)CN1C(=O)c2ccccc2S1(=O)=O (stereo not drawn) | i | i | i | i | i | x | x | x | x
CC(C)NC[C@H](O)c1ccc(O)c(O)c1 | 32* | i | x | x | i | 124%* | i | i | i
Cc1ccc(OC(=O)CCC(=O)Nc2ccc(C)c(C)c2)cc1 | i | i | i | i | i | x | x | x | x
Cc1ccc(C(=O)NCc2ccco2)cc1[N+](=O)[O-] | i | i | i | i | i | x | x | x | x

Screening results deposited in PubChem BioAssay by Johns Hopkins Ion Channel Center.
